Key:
Assay type in all cases: functional
[1] = test system: Mus musculus; assay: Effect on thermal pain in Swiss mouse at 70 mg/kg, po after 1 hr by hot plate test
Method in brief: (§1)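 Hot-plate at 52 °C, 60 s cut-off, Swiss mice, six per group. Latency to paw licking or jumping recorded before and 1 h after oral dosing (test agents in distilled water, reference in 5% sodium bicarbonate). % change from basal latency. Mean ± SE; one-way ANOVA, Duncan's test.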

[2] = test system: Mus musculus; assay: Antiinflammatory activity in Swiss mouse assessed as inhibition of carrageenan-induced hind paw oedema at 70 mg/kg, po after 4 hrs relative to indomethacin
Method in brief: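 Carrageenan paw oedema in Swiss mice, six per group, 70 mg/kg orally in distilled water; 50 µL 1% carrageenan subplantar, paw measured at 0 and 4 h. Potency expressed as ratio of the compound's percentage change to that of the indomethacin group (35 mg/kg in 5% sodium bicarbonate).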

[3] = test system: Mus musculus; assay: Antinociceptive activity in Swiss mouse assessed as inhibition of acetic-acid induced writhing at 70 mg/kg, po after 30 mins by Koster test relative to indomethacin
Method in brief: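 Acetic acid writhing in Swiss mice, six per group: 70 mg/kg orally in distilled water, 0.6% acetic acid ip 60 min later, writhes counted over 30 min. Potency is the ratio of % change to that of the indomethacin group (35 mg/kg).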

[4] = test system: Mus musculus; assay: Effect on thermal pain in Swiss mouse at 70 mg/kg, po after 1 hr by hot plate test relative to indomethacin; parameters: unit not given here
Method in brief: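 Hot-plate at 52 °C (60 s cut-off), Swiss mice, six per group. Latency to licking or jumping measured before and 1 h after 70 mg/kg orally. Potency is the ratio of % change from basal to that of the indomethacin group (35 mg/kg).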

[5] = test system: Mus musculus; assay: Antiinflammatory activity in Swiss mouse assessed as inhibition of carrageenan-induced hind paw oedema at 70 mg/kg, po after 4 hrs
Method in brief: (§2)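 Swiss mice (20–30 g), six per group; oral dosing, test agents in distilled water, reference in 5% sodium bicarbonate, saline controls. Oedema induced by subplantar injection of 50 µL 1% carrageenan in saline into right hind paw. Paw size measured before and 4 h after carrageenan. % oedema inhibition calculated versus saline control group's % oedema formation. Mean ± SE; one-way ANOVA, Duncan's test.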

[6] = test system: Mus musculus; assay: Antinociceptive activity in Swiss mouse assessed as inhibition of acetic-acid induced writhing at 70 mg/kg, po after 30 mins by Koster test
Method in brief: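 Koster writhing test in Swiss mice (20–30 g), six per group. Oral dosing, test agents in distilled water, reference in 5% sodium bicarbonate. After 60 min, 0.6% acetic acid given ip (0.2 mL/mouse). Writhes counted over 30 min. % change versus saline control group. Mean ± SE; one-way ANOVA, Duncan's test.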

[7] = test system: Mus musculus; assay: Effect on thermal pain in Swiss mouse at 35 mg/kg, po after 1 hr by hot plate test; method in brief: as §1
[8] = test system: Mus musculus; assay: Antinociceptive activity in Swiss mouse assessed as inhibition of acetic-acid induced writhing at 35 mg/kg, […] by Koster test; parameters: scale not given: the % may be the effect or the level left; details: route oral
[9] = test system: Mus musculus; assay: Antiinflammatory activity in Swiss mouse assessed as inhibition of carrageenan-induced hind paw oedema at 35 mg/kg, po after 4 hrs; method in brief: as §2

Structure (SMILES): N#C/C(C(=O)c1c[nH]c2ccccc12)=C(\S)Nc1ccccc1
- Activity [1]: 24.2%
- Activity [2]: 0.9 ratio (fold of indomethacin)
- Activity [3]: 0.79 ratio to indomethacin
- Activity [4]: 1.1
- inhibition in vivo at 70 mg/kg [5]: -28%
- percent change in writhing count versus control [6]: -64.1%

Structure (SMILES): CC(=O)c1sc(Nc2ccccc2)c(C#N)c1-c1c[nH]c2ccccc12
- Activity [1]: 11.2%
- Activity [2]: 1.5 ratio (fold of indomethacin)
- Activity [3]: 0.85 ratio to indomethacin
- Activity [4]: 0.5
- inhibition in vivo at 70 mg/kg [5]: -44.4%
- percent change in writhing count versus control [6]: -68.6%

Structure (SMILES): COc1ccc2c(c1)c(CC(=O)O)c(C)n2C(=O)c1ccc(Cl)cc1 [INDOMETHACIN]
- Activity [7]: 22.6%
- Activity [8]: -80.7%
- inhibition in vivo at 35 mg/kg [9]: -29.9%

Structure (SMILES): N#C/C(=N\Nc1cc(-c2ccccc2)n[nH]1)C(=O)c1c[nH]c2ccccc12
- Activity [1]: 28.3%
- Activity [2]: 0.4 ratio (fold of indomethacin)
- Activity [3]: 0.77 ratio to indomethacin
- Activity [4]: 1.3
- inhibition in vivo at 70 mg/kg [5]: -13.1%
- percent change in writhing count versus control [6]: -62.5%

Structure (SMILES): CC(=O)C1=NN(c2ccc(C)cc2)/C(=C(\C#N)C(=O)c2c[nH]c3ccccc23)S1
- Activity [1]: 21%
- Activity [2]: 1.1 ratio (fold of indomethacin)
- Activity [3]: 0.7 ratio to indomethacin
- Activity [4]: 0.9
- inhibition in vivo at 70 mg/kg [5]: -32.7%
- percent change in writhing count versus control [6]: -57.8%

Structure (SMILES): N#C/C(C(=O)c1c[nH]c2ccccc12)=C1/SC(c2ccccc2)=NN1c1ccccc1
- Activity [1]: 27.3%
- Activity [2]: 0.9 ratio (fold of indomethacin)
- Activity [3]: 0.4 ratio to indomethacin
- Activity [4]: 1.2
- inhibition in vivo at 70 mg/kg [5]: -31%
- percent change in writhing count versus control [6]: -35.3%

Structure (SMILES): N#C/C(C(=O)c1c[nH]c2ccccc12)=C1/SCC(=O)N1c1ccccc1
- Activity [1]: 76.5%
- Activity [2]: 0.3 ratio (fold of indomethacin)
- Activity [3]: 0.75 ratio to indomethacin
- Activity [4]: 3.4
- inhibition in vivo at 70 mg/kg [5]: -7.7%
- percent change in writhing count versus control [6]: -60.9%

Structure (SMILES): N#C/C(=N\Nc1nc2ccccc2[nH]1)C(=O)c1c[nH]c2ccccc12
- Activity [1]: 8.6%
- Activity [2]: 0.9 ratio (fold of indomethacin)
- Activity [3]: 0.78 ratio to indomethacin
- Activity [4]: 0.4
- inhibition in vivo at 70 mg/kg [5]: -25.5%
- percent change in writhing count versus control [6]: -63.2%

Structure (SMILES): CC(=O)C1=NN(c2ccccc2)/C(=C(\C#N)C(=O)c2c[nH]c3ccccc23)S1
- Activity [1]: 2.4%
- Activity [2]: 0.6 ratio (fold of indomethacin)
- Activity [3]: 0.88 ratio to indomethacin
- Activity [4]: 0.1
- inhibition in vivo at 70 mg/kg [5]: -21.9%
- percent change in writhing count versus control [6]: -71.6%

Structure (SMILES): CCOC(=O)C1=NN(c2ccccc2)/C(=C(\C#N)C(=O)c2c[nH]c3ccccc23)S1
- Activity [1]: 9.6%
- Activity [2]: 0.2 ratio (fold of indomethacin)
- Activity [3]: 0.76 ratio to indomethacin
- Activity [4]: 0.4
- inhibition in vivo at 70 mg/kg [5]: -5.5%
- percent change in writhing count versus control [6]: -61.7%

Structure (SMILES): CCOC(=O)C1=NN(c2ccc(Cl)cc2)/C(=C(\C#N)C(=O)c2c[nH]c3ccccc23)S1
- Activity [1]: 9.9%
- Activity [2]: 0.6 ratio (fold of indomethacin)
- Activity [3]: 0.9 ratio to indomethacin
- Activity [4]: 0.4
- inhibition in vivo at 70 mg/kg [5]: -19.1%
- percent change in writhing count versus control [6]: -76%

Structure (SMILES): CC(=O)C1=NN(c2ccc(Cl)cc2)/C(=C(\C#N)C(=O)c2c[nH]c3ccccc23)S1
- Activity [1]: 69.6%
- Activity [2]: 0.5 ratio (fold of indomethacin)
- Activity [3]: 0.57 ratio to indomethacin
- Activity [4]: 3.1
- inhibition in vivo at 70 mg/kg [5]: -15%
- percent change in writhing count versus control [6]: -45.7%

Structure (SMILES): CCOC(=O)C1=NN(c2ccc(C)cc2)/C(=C(\C#N)C(=O)c2c[nH]c3ccccc23)S1
- Activity [1]: 11.4%
- Activity [2]: 0.4 ratio (fold of indomethacin)
- Activity [3]: 0.96 ratio to indomethacin
- Activity [4]: 0.5
- inhibition in vivo at 70 mg/kg [5]: -11.5%
- percent change in writhing count versus control [6]: -77.5%
